Myeloid diff MLP: promotes myeloid progenitor differentiation. ER-HoxA9 myeloid progenitors, lysozyme-GFP differentiation, flow cytometry. calls only at 10 µM. 360,000 tested, 1% active. AID 624256;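 active means normalized GFP-positive differentiation at or above the plate's own cutoff, the solvent-only control mean plus 3 SD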;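 further: cells exposed to compound for four days before flow analysis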
HNF4A DNA FP: change in binding of human HNF4 alpha to DNA; P41235; HNF4a-FITC DNA binding, fluorescence polarization, 1 h; activity change, % at 10 µM; 360,000 tested, 0.3% active; AID 1224865; in the data active means activity change above about 30%, passing the limit was not always enough
Target sequence (P41235 whole entry, looked up): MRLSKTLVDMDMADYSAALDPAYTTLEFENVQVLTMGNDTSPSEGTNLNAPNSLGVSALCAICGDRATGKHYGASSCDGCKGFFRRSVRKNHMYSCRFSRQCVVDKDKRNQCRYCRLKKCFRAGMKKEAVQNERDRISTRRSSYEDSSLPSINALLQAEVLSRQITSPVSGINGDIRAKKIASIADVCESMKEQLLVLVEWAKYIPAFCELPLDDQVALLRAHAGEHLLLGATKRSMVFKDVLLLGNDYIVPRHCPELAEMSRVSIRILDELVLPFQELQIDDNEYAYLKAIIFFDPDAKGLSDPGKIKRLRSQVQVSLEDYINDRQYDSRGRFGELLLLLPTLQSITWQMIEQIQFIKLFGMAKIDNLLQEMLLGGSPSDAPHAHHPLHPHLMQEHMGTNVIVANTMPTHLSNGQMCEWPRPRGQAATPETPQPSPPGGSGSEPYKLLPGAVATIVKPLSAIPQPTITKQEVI
TPT1 inhibitor: inhibitors of Candida albicans tRNA 2'-phosphotransferase TPT1; recombinant caTPT1, FP RNA substrate dephosphorylation; inhibition, % at 5 µM; 300,000 tested, 0.81% active;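 active means inhibition above the mean of all tested compounds plus 3 SD, set per screening campaign, cut at about 24% in these data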;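 further: plate controls were DMSO alone for no effect and ferristatin control at 100 nM for full effect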
Rpn11 block: Rpn11 (human) deubiquitinase inhibition. O00487. human 26S proteasome, Ub4-pepOG fluorescence polarization; 20S core pre-blocked with epoxomicin. inhibition, % at 20 µM. 360,000 tested, 0.59% active;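 active means inhibition at 20 µM, scaled to each plate's controls, above about 33%, limit read from the data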
CSN deneddyl inh: blocks human CSN-mediated cullin deneddylation; inhibition, % at 12.5 µM; Purified CSN, SCF-Nedd8-OG deneddylation, fluorescence polarization; 360,000 tested, 0.38% active; Q92905;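 active means pattern-corrected inhibition above about 35%, with an unprinted fluorescence ratio check between 0.5 and 1.5, limit read from the data, passing the limit was not always enough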;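 further: 0% = enzyme with substrate and 100% = substrate without enzyme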
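Detection – fluorescence polarization · System – HEK293T-derived human Csn5 enzyme · Controls – substrate-only high control, full reaction low control · Timing – 90 min, room temperature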
Myeloid diff: myeloid differentiation induction. shares compounds with Myeloid diff MLP. AID 651706. 2,300 tested, 2% active. calls only. ER-HoxA9 myeloid progenitors, GFP/Mac1 double-positive flow;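 active means share of green or green-and-red cells above 9 and 9% in run 1 or 4 and 3% in run 2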
GFP autofluor: flagged as fluorescent in myeloid differentiation counter-screen | 2,300 tested, 7.4% active | shares compounds with Myeloid diff MLP | fluorescence response, % (concentration not given with the values) | ER-HoxA9 myeloid progenitors, no estrogen, GFP autofluorescence flow cytometry; vehicle wells 0%, positive control 100%;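 active means over 5% cells positive for green fluorescent reporter, or over 2% positive for both it and APC stain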;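 further: range taken on the double positive population between DMSO and positive control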
An asterisk follows results filed as active; i = inactive; u = inconclusive; x = no result given; + = active, no number. In the library only some 2.3% were active in any assay of this set; here they are far more common.

SMILES | Myeloid diff MLP | HNF4A DNA FP | TPT1 inhibitor | Rpn11 block | CSN deneddyl inh | Myeloid diff | GFP autofluor
COc1ccc(NC(=O)c2ccco2)cc1NC(=O)c1ccco1 | i | 2 | 0 | -1 | 2 | i | 0
CSc1ccccc1C(=O)NC1CCCC1 | i | -1 | 5 | -6 | -3 | i | 0
CCN(CC)C(=O)C1=C(C)N(Cc2ccc(F)cc2)C(=O)C(CC(=O)NCC2CCCCC2)C1 (stereo not drawn) | i | 0 | x | -2 | 8 | x | x
COc1ccc2nc(Nc3nc(CSc4ccc(C)cc4)cc(=O)[nH]3)nc(C)c2c1 | i | -1 | -1 | -2 | 1 | x | x
COC(=O)c1c(NC(=O)c2cccc(S(=O)(=O)N3CCN(C)CC3)c2)sc(C)c1C | i | -2 | -2 | -1 | 5 | x | x
COc1cccc(N2CCN(Cc3nc4ccccc4c(=O)[nH]3)CC2)c1 | i | -2 | -3 | 0 | -1 | x | x
O=C(CCN1C(=O)/C(=C/c2ccc(Cl)cc2)SC1=S)Nc1cccc(C(=O)O)c1 | i | 3 | -1 | 2 | 2 | x | x
COc1cc(/C=C2\SC(=S)N(CCC(=O)Nc3ccccn3)C2=O)cc(OC)c1OC | i | -1 | 6 | 14 | 5 | x | x
C=CCn1c(C)cc(-c2csc(NCC)n2)c1C | + | -15 | 3 | -47 | -8 | i | 0
CC[N+]1(C)CCC(O)(c2ccc(OC)cc2)C(C(=O)c2ccc(OC)cc2)C1 (stereo not drawn) | i | 13 | x | -1 | -1 | x | x
CCN(CC)S(=O)(=O)c1ccc(N2CCOCC2)c(NC(=O)c2cc3ccccc3o2)c1 | i | 2 | x | 4 | -4 | x | x
Oc1ccc(Cl)c2cccnc12 | i | 3 | x | 0 | -5 | x | x
COc1cc(Cl)ccc1NC(=S)N(CCN(C)C)C(C)c1ccncc1 (stereo not drawn) | i | 4 | 0 | 1 | 2 | x | x
COc1ccc(C(=O)NC(=S)Nc2ccc(S(=O)(=O)Nc3cc(OC)nc(OC)n3)cc2)cc1 | + | 0 | 2 | -3 | -1 | i | 0
COc1cc(/C=C(\CC(=O)O)c2nc3ccccc3s2)ccc1OCC(=O)Nc1ccccc1F | i | -2 | x | 4 | -2 | x | x
COc1cccc(-c2ccc(NC(=O)C3CCCN(Cc4cnn(C)c4C)C3)cc2)c1 (stereo not drawn) | u | 3 | -5 | -3 | -3 | x | x
CN1CCN(S(=O)C23CC4CC(CC(C4)C2)C3)CC1 (stereo not drawn) | i | 1 | -4 | -1 | -1 | x | x
CCCC(=O)Nc1ccc(-c2nc3cc(C)c(C)cc3o2)c(O)c1 | i | 1 | 3 | 22 | 3 | x | x
CC1CN(c2sc(S(C)(=O)=O)nc2S(=O)(=O)c2ccc(Cl)cc2)CC(C)O1 (stereo not drawn) | i | 4 | 0 | -2 | 2 | i | 0
O=C(CCNC(=O)c1ccc([N+](=O)[O-])cc1)NCc1ccco1 | i | 2 | x | -5 | 1 | x | x
CNC(=O)c1nnsc1S(=O)(=O)c1ccc(Cl)cc1 | u | 0 | x | -2 | -11 | x | x
NC(=O)CC(NC(=O)Cc1cccc2ccccc12)c1ccc(NC2CCCC2)c([N+](=O)[O-])c1 (stereo not drawn) | i | 7 | x | 10 | -2 | x | x
COc1ccc(-c2cc(=Nc3c(C)n(C)n(-c4ccccc4)c3=O)c3ccccc3o2)cc1 | i | 0 | -2 | 0 | 6 | x | x
Cc1nc2ccc(NC(=O)c3cccs3)cc2c(=O)n1Cc1ccc(Cl)cc1 | + | 0 | 0 | 15 | 4 | i | 0
Cc1onc(-c2ccccc2Cl)c1C(=O)OCC(=O)N1CCN(c2ccccc2)CC1 | x | -1 | -2 | -1 | -3 | x | x
SMILES | Myeloid diff MLP | HNF4A DNA FP | TPT1 inhibitor | Rpn11 block | CSN deneddyl inh | Myeloid diff | GFP autofluor
Cc1cc(C(C)(C)C)oc1C(=O)N(CC(=O)NC1CCCC1)Cc1ccccc1 | i | 1 | -1 | 4 | -3 | x | x
COc1ccc(-c2nn3c(-c4cccc(C)c4)nnc3s2)cc1OC | i | 2 | 1 | 6 | 1 | i | 0
CC[C@@]1(C(=O)OC)N[C@H](CN(C)C(=O)COC)[C@@H]2C(=O)N(Cc3ccccc3)C(=O)[C@@H]21 | + | -1 | x | -9 | -1 | i | 7.3*
O=C(CCNC(=O)c1ccc(Br)cc1)NC1CCCc2ccccc21 (stereo not drawn) | + | -3 | -4 | -2 | 1 | + | 0
O=C(N/N=C/c1ccc([N+](=O)[O-])s1)C(O)c1ccccc1 (stereo not drawn) | i | 3 | 2 | -1 | 6 | x | x
Cc1ccc(C(=O)COc2ccc3c(C)cc(=O)oc3c2)cc1 | i | 2 | 0 | -1 | -1 | x | x
O=C(/C=C/c1ccnc2ccccc12)c1cccs1 | i | 1 | -3 | 2 | 18 | x | x
O=C(Nc1ccc(F)cc1)c1cccnn1 | i | -1 | 1 | 2 | 0 | x | x
COc1cc(/C=C(/C#N)c2nc3ccccc3[nH]2)ccc1OCC(=O)Nc1ccccc1C | i | -9 | -8 | -6 | 9 | x | x
Cc1cc(C)c(S(=O)(=O)Nc2ccccc2)c(C)c1 | i | 2 | x | -1 | 1 | x | x
CC(=O)C(Cc1cnc(Cl)s1)(Cc1cnc(Cl)s1)C(C)=O | i | -1 | -5 | -1 | -3 | x | x
O=C(NCCCN1CCCC1=O)C(=O)NCC1OCCN1S(=O)(=O)c1ccc(Cl)cc1 (stereo not drawn) | i | 3 | 1 | -4 | 1 | x | x
CC(=O)c1ccc(Oc2ccc(C(C)=O)cc2)cc1 | i | 0 | 1 | -3 | 1 | x | x
Cc1cccc(NC(=O)CSc2nc(=O)n(CCCN3CCOCC3)c3c2CCCC3)c1 | + | 4 | 3 | -6 | 0 | i | 0
COc1ccc(OCC(O)CNC(=O)Nc2cccc3ccccc23)cc1 (stereo not drawn) | i | -2 | 1 | -4 | -7 | x | x
Cc1ccc(-n2nnnc2CNC(=O)c2ccc(Br)o2)cc1C | i | 3 | -2 | 4 | 3 | x | x
Cc1ccc(NC(=O)c2ccc([N+](=O)[O-])s2)cc1S(=O)(=O)N1CCOCC1 | + | 4 | x | 5 | -5 | i | 0
CCOc1ccc(N2C(=O)/C(=C\c3ccc(OC)c(O)c3)S(=O)(=O)C2c2cccc([N+](=O)[O-])c2)cc1 (stereo not drawn) | i | -1 | 1 | -2 | 9 | x | x
Cc1ccc(-n2c(C)cc(/C=C3\SC(=O)NC3=O)c2C)cc1 | x | 5 | 2 | -2 | -3 | x | x
O=C(N/N=C/c1ccc([N+](=O)[O-])o1)c1ccc2c(c1)OCO2 | i | 3 | x | -3 | 9 | i | 0
